Assay results from publication PMC3328401 (Journal of Medicinal Chemistry, 2012).

Assays:
OVCAR-3 cells = test: Subcellular distribution of 125I-labeled reagents; assay type: cell-based, human; conditions: for ^125I in cytoplasm, 24 hours / ^125I in nucleus, 24 hours: 1 h incubation then 24 h in fresh nonradioactive medium; for ^125I in cytoplasm, 1 hour / ^125I in nucleus, 1 hour: 1 h incubation, 55.5 kBq/mL
In short: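 OVCAR-3 cells were kept in RPMI-1640 with insulin, 2 mM L-glutamine and 20% FBS and expanded as intraperitoneal xenografts in athymic nude mice. Cells in six T150 flasks attached overnight, then were exposed 1 h to ¹²⁵I compound (55.5 kBq/mL). Three flasks were processed immediately and three after 24 h in fresh medium. Cells were trypsinized, counted, fractionated into nuclear/cytoplasmic compartments and gamma-counted.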

[1] = Chemical hydrolysis of cycloSal phosphate triesters in phosphate buffer; assay type: physicochemical; conditions: phosphate buffer 50 mM, pH 7.3, 37°C, ~15% acetonitrile

Row | Structure (SMILES) | ^125I in cytoplasm, 24 hours (OVCAR-3 cells) | ^125I in nucleus, 24 hours (OVCAR-3 cells) | ^125I in cytoplasm, 1 hour (OVCAR-3 cells) | ^125I in nucleus, 1 hour (OVCAR-3 cells) | k (rate of hydrolysis) [1] [min⁻¹] | retained radioactivity, more than 6b (OVCAR-3 cells; OVCAR-3, 24 h) [%] | retained radioactivity, more than 7b (OVCAR-3 cells; OVCAR-3, 24 h)
1 | O=c1[nH]c(=O)n([C@H]2C[C@H](O)[C@@H](COP3(=O)OCc4ccccc4O3)O2)cc1[125I] (stereo partly shown) [6b, 5-[^125I]-Iodo-5′-O-cycloSaligenyl-2′-deoxyuridine Monophosphate] | 7.3 (1.0) cpm/10^3 cells (std dev) | 39.4 (5.8) cpm/10^3 cells (std dev) | 20.2 (3.2) cpm/10^3 cells (std dev) | 5.7 (1.6) cpm/10^3 cells (std dev) |  |  | 
2 | Cc1cccc2c1OP(=O)(OC[C@H]1O[C@@H](n3cc([125I])c(=O)[nH]c3=O)C[C@@H]1O)OC2 (stereo partly shown) [7b, 5-[^125I]-Iodo-5′-O-cyclo(3-methylSaligenyl)-2′-deoxyuridine Monophosphate] | 1.6 (0.5) cpm/10^3 cells (std dev) | 25.9 (7.1) cpm/10^3 cells (std dev) | 11.7 (1.7) cpm/10^3 cells (std dev) | 4.5 (1.0) cpm/10^3 cells (std dev) |  |  | 
3 | CC(C)(C)c1cc(C(C)(C)C)c2c(c1F)COP(=O)(OC[C@H]1O[C@@H](n3cc(I)c(=O)[nH]c3=O)C[C@@H]1O)O2 (stereo partly shown) [8-fast, 5-Iodo-5′-O-[cyclo-3,5-di-(tert-butyl)-6-fluoroSaligenyl]-2′-deoxyuridine Monophosphate] |  |  |  |  | 0.000241 |  | 
4 | CC(C)(C)c1cc(C(C)(C)C)c2c(c1F)COP(=O)(OC[C@H]1O[C@@H](n3cc(I)c(=O)[nH]c3=O)C[C@@H]1O)O2 (stereo partly shown) [8-slow, 5-Iodo-5′-O-[cyclo-3,5-di-(tert-butyl)-6-fluoroSaligenyl]-2′-deoxyuridine Monophosphate] |  |  |  |  | 0.000188 |  | 
5 | CC(C)(C)c1cc(C(C)(C)C)c2c(c1F)COP(=O)(OC[C@H]1O[C@@H](n3cc([125I])c(=O)[nH]c3=O)C[C@@H]1O)O2 (stereo partly shown) [8b, 5-[^125I]-Iodo-5′-O-[cyclo-3,5-di-(tert-butyl)-6-fluoroSaligenyl]-2′-deoxyuridine Monophosphate] | 3.2 (0.01) cpm/10^3 cells (std dev) | 92.2 (5.0) cpm/10^3 cells (std dev) | 88.3 (5.4) cpm/10^3 cells (std dev) | 7.9 (0.4) cpm/10^3 cells (std dev) |  | > 230 | ~ 360%
6 | O=c1[nH]c(=O)n([C@H]2C[C@H](OP3(=O)OCc4ccccc4O3)[C@@H](COP3(=O)OCc4ccccc4O3)O2)cc1[125I] (stereo partly shown) [9b] | 37.3 (10.0) cpm/10^3 cells (std dev) | 18.1 (3.9) cpm/10^3 cells (std dev) | 97.6 (10.0) cpm/10^3 cells (std dev) | 6.4 (0.5) cpm/10^3 cells (std dev) |  |  | 
7 | Cc1cccc2c1OP(=O)(OC[C@H]1O[C@@H](n3cc([125I])c(=O)[nH]c3=O)C[C@@H]1OP1(=O)OCc3cccc(C)c3O1)OC2 (stereo partly shown) [10b] | 13.4 (3.3) cpm/10^3 cells (std dev) | 24.5 (5.4) cpm/10^3 cells (std dev) | 97.1 (14.6) cpm/10^3 cells (std dev) | 6.0 (0.9) cpm/10^3 cells (std dev) |  |  | 
8 | O=c1[nH]c(=O)n([C@H]2C[C@H](OP3(=O)OCc4ccccc4O3)[C@@H](CO)O2)cc1I (stereo partly shown) [12-fast, 5-Iodo-3′-O-cycloSaligenyl-2′-deoxyuridine Monophosphate] |  |  |  |  | 0.00205 |  | 
9 | O=c1[nH]c(=O)n([C@H]2C[C@H](OP3(=O)OCc4ccccc4O3)[C@@H](CO)O2)cc1I (stereo partly shown) [12-slow, 5-Iodo-3′-O-cycloSaligenyl-2′-deoxyuridine Monophosphate] |  |  |  |  | 0.00164 |  | 
10 | O=c1[nH]c(=O)n([C@H]2C[C@H](OP3(=O)OCc4ccccc4O3)[C@@H](CO)O2)cc1[125I] (stereo partly shown) [12b, 5-[^125I]-Iodo-3′-O-cycloSaligenyl-2′-deoxyuridine Monophosphate] | 2.7 (0.3) cpm/10^3 cells (std dev) | 30.2 (5.3) cpm/10^3 cells (std dev) | 7.2 (0.7) cpm/10^3 cells (std dev) | 2.1 (0.2) cpm/10^3 cells (std dev) |  |  | 
11 | Cc1cccc2c1OP(=O)(O[C@H]1C[C@H](n3cc(I)c(=O)[nH]c3=O)O[C@@H]1CO)OC2 (stereo partly shown) [13-fast, 5 - Iodo-3′-O-cyclo(3-methylSaligenyl)-2′-deoxyuridine Monophosphate] |  |  |  |  | 0.000946 |  | 
12 | Cc1cccc2c1OP(=O)(O[C@H]1C[C@H](n3cc(I)c(=O)[nH]c3=O)O[C@@H]1CO)OC2 (stereo partly shown) [13-slow, 5 - Iodo-3′-O-cyclo(3-methylSaligenyl)-2′-deoxyuridine Monophosphate] |  |  |  |  | 0.000813 |  | 
13 | Cc1cccc2c1OP(=O)(O[C@H]1C[C@H](n3cc([125I])c(=O)[nH]c3=O)O[C@@H]1CO)OC2 (stereo partly shown) [13b, 5-[^125I]-Iodo-3′-O-cyclo(3-methylSaligenyl)-2′-deoxyuridine Monophosphate] | 1.4 (0.3) cpm/10^3 cells (std dev) | 15.7 (2.2) cpm/10^3 cells (std dev) | 6.2 (0.6) cpm/10^3 cells (std dev) | 2.0 (0.2) cpm/10^3 cells (std dev) |  |  | 
14 | CC(C)(C)c1cc(C(C)(C)C)c2c(c1F)COP(=O)(O[C@H]1C[C@H](n3cc(I)c(=O)[nH]c3=O)O[C@@H]1CO)O2 (stereo partly shown) [14-fast, 5-Iodo-3′-O-[cyclo-3,5-di-(tert-butyl)-6-fluoroSaligenyl]-2′-deoxyuridine Monophosphate] |  |  |  |  | 0.000766 |  | 
15 | CC(C)(C)c1cc(C(C)(C)C)c2c(c1F)COP(=O)(O[C@H]1C[C@H](n3cc(I)c(=O)[nH]c3=O)O[C@@H]1CO)O2 (stereo partly shown) [14-slow, 5-Iodo-3′-O-[cyclo-3,5-di-(tert-butyl)-6-fluoroSaligenyl]-2′-deoxyuridine Monophosphate] |  |  |  |  | 0.000667 |  | 
16 | CC(C)(C)c1cc(C(C)(C)C)c2c(c1F)COP(=O)(O[C@H]1C[C@H](n3cc([125I])c(=O)[nH]c3=O)O[C@@H]1CO)O2 (stereo partly shown) [14b, 5-[^125I]-Iodo-3′-O-(cyclo-3,5-di-(tert-butyl)-6-fluoroSaligenyl)-2′-deoxyuridine Monophosphate] | 2.7 (0.4) cpm/10^3 cells (std dev) | 66.7 (8.4) cpm/10^3 cells (std dev) | 62.5 (4.3) cpm/10^3 cells (std dev) | 4.3 (0.3) cpm/10^3 cells (std dev) |  |  | 
17 | CC(C)(C)c1cc(C(C)(C)C)c2c(c1F)COP(=O)(OC[C@H]1O[C@@H](n3cc(I)c(=O)[nH]c3=O)C[C@@H]1F)O2 (stereo partly shown) [24-fast, 5-Iodo-5′-O-[cyclo-3,5-Di-(tert-butyl)-6-fluoroSaligenyl]-3′-fluoro-2′,3′-dideoxyuridine Monophosphate] |  |  |  |  | 0.000292 |  | 
